B1: Osa-1-4 twister ribozyme (parent)
chain: CCGCCUAACACUGCCAAUGCCGGUCCCAAGCCCGGAUAAAAGUGGAGGGGGCGG

Variants of: B1
Assay: self-cleavage, relative activity (ratio to wild type); higher = more cleavage; co-transcriptional
In short: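 The 48 positions downstream of the cleavage site in a 54-nucleotide Oryza sativa twister ribozyme template were synthesised at 97 % wild-type base and 1 % of each other base. The template was transcribed in vitro at 37 °C for 2 h, with self-cleavage allowed during transcription. Reads with or without upstream sequence after deep sequencing marked cleavage status, and relative activity is fraction cleaved normalised to wild type.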

Row | Variant | self-cleavage
1 | G34U U18C | 0.31
2 | G34U U18G | 0.58
3 | G34U U24A | 0.15
4 | G34U U24C | 0.07
5 | G34U U24G | 0.03
6 | G34U U37A | 0.79
7 | G34U U37C | 0.84
8 | G34U U37G | 0.87
9 | G34U U43A | 0.11
10 | G34U U43C | 0.15
11 | G34U U43G | 0.07
12 | G35A | 0.9
13 | G35A G42A | 0.44
14 | G35A G42C | 0.17
15 | G35A G42U | 0.08
16 | G35A G44A | 0.8
17 | G35A G44C | 0.76
18 | G35A G44U | 0.71
19 | G35A G45A | 0.31
20 | G35A G45C | 0.06
21 | G35A G45U | 0.15
22 | G35A G47A | 0.27
23 | G35A G47C | 0.11
24 | G35A G47U | 0.18

Row | Variant | self-cleavage
25 | G35A G48A | 0.12
26 | G35A G48C | 0.1
27 | G35A G48U | 0.09
28 | G35A G49A | 0.18
29 | G35A G49C | 0.07
30 | G35A G49U | 0.16
31 | G35A G50A | 0.35
32 | G35A G50C | 0.78
33 | G35A G50U | 0.9
34 | G35A G51A | 0.25
35 | G35A G51C | 0.07
36 | G35A G51U | 0.12
37 | G35A G53A | 0.68
38 | G35A G53C | 0.08
39 | G35A G53U | 0.22
40 | G35A G54A | 0.85
41 | G35A G54C | 0.85
42 | G35A G54U | 0.81
43 | G35A U12A | 0.61
44 | G35A U12C | 0.48
45 | G35A U12G | 0.06
46 | G35A U18A | 0.79
47 | G35A U18C | 0.52
48 | G35A U18G | 0.79

Row | Variant | self-cleavage
49 | G35A U24A | 0.32
50 | G35A U24C | 0.08
51 | G35A U24G | 0.03
52 | G35A U37A | 1.05
53 | G35A U37C | 0.92
54 | G35A U37G | 0.89
55 | G35A U43A | 0.46
56 | G35A U43C | 0.41
57 | G35A U43G | 0.12
58 | G35C | 0.72
59 | G35C G42A | 0.08
60 | G35C G42C | 0.07
61 | G35C G42U | 0.07
62 | G35C G44A | 0.25
63 | G35C G44C | 0.45
64 | G35C G44U | 0.26
65 | G35C G45A | 0.05
66 | G35C G45C | 0.07
67 | G35C G45U | 0.05
68 | G35C G47A | 0.05
69 | G35C G47C | 0.05
70 | G35C G47U | 0.05
71 | G35C G48A | 0.05
72 | G35C G48C | 0.04

Row | Variant | self-cleavage
73 | G35C G48U | 0.04
74 | G35C G49A | 0.05
75 | G35C G49C | 0.05
76 | G35C G49U | 0.05
77 | G35C G50A | 0.24
78 | G35C G50C | 0.1
79 | G35C G50U | 0.17
80 | G35C G51A | 0.09
81 | G35C G51C | 0.05
82 | G35C G51U | 0.06
83 | G35C G53A | 0.12
84 | G35C G53C | 0.06
85 | G35C G53U | 0.09
86 | G35C G54A | 0.2
87 | G35C G54C | 0.13
88 | G35C G54U | 0.36
89 | G35C U12A | 0.08
90 | G35C U12C | 0.09
91 | G35C U12G | 0.07
92 | G35C U18A | 0.84
93 | G35C U18C | 0.56
94 | G35C U18G | 0.77
95 | G35C U24A | 0.06
96 | G35C U24C | 0.05

Row | Variant | self-cleavage
97 | G35C U24G | 0.01
98 | G35C U37A | 0.93
99 | G35C U37C | 0.94
100 | G35C U37G | 0.9
101 | G35C U43A | 0.14
102 | G35C U43C | 0.09
103 | G35C U43G | 0.1
104 | G35U | 0.9
105 | G35U G42A | 0.35
106 | G35U G42C | 0.11
107 | G35U G42U | 0.08
108 | G35U G44A | 0.88
109 | G35U G44C | 0.74
110 | G35U G44U | 0.74
111 | G35U G45A | 0.19
112 | G35U G45C | 0.06
113 | G35U G45U | 0.09
114 | G35U G47A | 0.15
115 | G35U G47C | 0.07
116 | G35U G47U | 0.14
117 | G35U G48A | 0.09
118 | G35U G48C | 0.07
119 | G35U G48U | 0.08
120 | G35U G49A | 0.11

Row | Variant | self-cleavage
121 | G35U G49C | 0.06
122 | G35U G49U | 0.1
123 | G35U G50A | 0.35
124 | G35U G50C | 0.79
125 | G35U G50U | 0.92
126 | G35U G51A | 0.25
127 | G35U G51C | 0.06
128 | G35U G51U | 0.15
129 | G35U G53A | 0.62
130 | G35U G53C | 0.07
131 | G35U G53U | 0.17
132 | G35U G54A | 0.8
133 | G35U G54C | 0.77
134 | G35U G54U | 0.8
135 | G35U U12A | 0.47
136 | G35U U12C | 0.37
137 | G35U U12G | 0.08
138 | G35U U18A | 0.8
139 | G35U U18C | 0.5
140 | G35U U18G | 0.77
141 | G35U U24A | 0.2
142 | G35U U24C | 0.08
143 | G35U U24G | 0.03
144 | G35U U37A | 0.92

Row | Variant | self-cleavage
145 | G35U U37C | 0.94
146 | G35U U37G | 0.89
147 | G35U U43A | 0.44
148 | G35U U43C | 0.21
149 | G35U U43G | 0.12
150 | A36C | 0.86
151 | A36C A7C | 0.05
152 | A36C A7G | 0.11
153 | A36C A7U | 0.05
154 | A36C A8C | 0.06
155 | A36C A8G | 0.14
156 | A36C A8U | 0.09
157 | A36C A38C | 0.81
158 | A36C A38G | 0.54
159 | A36C A38U | 0.79
160 | A36C A39C | 0.15
161 | A36C A39G | 0.2
162 | A36C A39U | 0.15
163 | A36C A40C | 0.05
164 | A36C A40G | 0.12
165 | A36C A40U | 0.13
166 | A36C A41C | 0.6
167 | A36C A41G | 0.13

Reference: the RNAGym collection of RNA variant scans (doi:10.1002/anie.201605470)
